The source of these data is ChEMBL document CHEMBL1159052 (Bioorg Med Chem, 2010).

For experiment [1], the target named is Sodium-dependent dopamine transporter (Rattus norvegicus, UniProt P23977). The experiment is described as follows: Inhibition of [3H]DA uptake at DAT in rat brain striatal synaptosomes by liquid scintillation spectrophotometry. It is filed as subcellular. The gist of the method: (§1)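 Synaptosomes were striatal for [3H]DA and hippocampal for [3H]5-HT, as P2 pellets in oxygenated Krebs with pargyline and ascorbate (pH 7.4), protein 400 μg/ml. Drug at […] was preincubated 10 min at 34 °C, then 10 nM tritiated substrate was added for 10 min. Uptake was stopped with ice-cold buffer and filtered on GF/B. Nonspecific uptake used 10 μM nomifensine (DA) or 10 μM fluoxetine (5-HT). Duplicates; IC50 by curve fit; Ki by Cheng-Prusoff.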
Sequence of Sodium-dependent dopamine transporter (P23977 whole entry): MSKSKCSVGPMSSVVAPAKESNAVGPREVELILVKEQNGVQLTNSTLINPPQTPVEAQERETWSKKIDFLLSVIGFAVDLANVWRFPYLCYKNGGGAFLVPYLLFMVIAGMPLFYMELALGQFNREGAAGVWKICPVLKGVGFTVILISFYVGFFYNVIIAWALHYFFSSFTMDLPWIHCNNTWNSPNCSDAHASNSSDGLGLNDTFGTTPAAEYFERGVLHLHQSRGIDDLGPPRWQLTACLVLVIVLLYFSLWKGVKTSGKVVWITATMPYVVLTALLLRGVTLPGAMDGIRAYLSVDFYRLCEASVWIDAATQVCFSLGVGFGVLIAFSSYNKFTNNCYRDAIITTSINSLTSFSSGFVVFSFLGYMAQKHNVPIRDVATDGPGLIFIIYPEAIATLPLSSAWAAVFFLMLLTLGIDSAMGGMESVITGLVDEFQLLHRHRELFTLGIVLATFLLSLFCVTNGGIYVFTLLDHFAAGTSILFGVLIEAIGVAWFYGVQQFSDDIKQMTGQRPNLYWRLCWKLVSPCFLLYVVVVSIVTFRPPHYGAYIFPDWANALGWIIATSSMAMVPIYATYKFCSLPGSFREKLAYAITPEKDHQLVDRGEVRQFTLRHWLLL

In experiment [2] the target is T1, Synaptic vesicular amine transporter (Rattus norvegicus, UniProt Q01827). The experiment is described as follows: Displacement of [3HDTBZ from VMAT2 in rat whole brain vesicles by liquid scintillation spectrophotometry. The gist of the method:
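Vesicles came from rat whole brain minus cerebellum, by hypotonic lysis and 100,000g pelleting, in HEPES/potassium-tartrate/MgSO4 buffer at pH 7.5, 15 μg protein per 100 μl. Final radioligand was 3 nM [3H]MTBZ or [3H]DTBZ, run in duplicate. […] Samples were filtered on PEI-soaked GF/B. Ki values come from at least four independent experiments.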

Experiment [3] can be described thus: Displacement of [3H]MLA from alpha7 nAChR in rat brain homogenate by liquid scintillation spectrophotometry. Format: tissue-based. The gist of the method:
(§2)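 Membranes came from whole brain minus cortex and cerebellum, washed in Krebs-HEPES buffer at pH 7.5, 100–140 μg protein per tube. IC50 came from a curve fit; Ki by Cheng-Prusoff. At least four experiments, each in duplicate.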

For experiment [4], the target named is Sodium-dependent serotonin transporter (Rattus norvegicus, UniProt P31652). Nature of the experiment: Inhibition of [3H]5HT uptake at SERT in rat brain hippocampal synaptosomes by liquid scintillation spectrophotometry. It is filed as subcellular, Hippocampus. The gist of the method: as §1
Sequence of Sodium-dependent serotonin transporter (P31652 whole entry): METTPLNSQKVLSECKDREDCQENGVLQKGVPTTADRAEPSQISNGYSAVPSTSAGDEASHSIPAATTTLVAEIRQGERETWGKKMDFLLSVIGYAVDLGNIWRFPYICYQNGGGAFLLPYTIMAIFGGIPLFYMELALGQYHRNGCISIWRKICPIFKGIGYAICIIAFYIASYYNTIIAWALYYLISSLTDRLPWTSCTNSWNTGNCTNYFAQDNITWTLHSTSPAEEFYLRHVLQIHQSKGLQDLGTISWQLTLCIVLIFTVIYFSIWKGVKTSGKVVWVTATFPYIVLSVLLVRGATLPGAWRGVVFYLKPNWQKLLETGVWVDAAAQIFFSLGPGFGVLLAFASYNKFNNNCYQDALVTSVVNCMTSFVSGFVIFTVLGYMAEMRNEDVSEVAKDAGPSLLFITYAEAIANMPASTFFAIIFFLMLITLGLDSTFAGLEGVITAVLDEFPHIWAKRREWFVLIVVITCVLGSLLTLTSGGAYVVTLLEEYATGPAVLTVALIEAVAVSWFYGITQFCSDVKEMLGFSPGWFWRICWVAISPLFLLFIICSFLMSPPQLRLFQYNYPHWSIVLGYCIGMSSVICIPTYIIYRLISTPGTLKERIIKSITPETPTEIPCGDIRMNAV
The target in experiment [5] is T2, Neuronal acetylcholine receptor; alpha4/beta2 (Rattus norvegicus, UniProt P09483+P12390). The experiment is described as follows: Displacement of [3H]nicotine from alpha4beta2 nAChR in rat brain homogenate by liquid scintillation spectrophotometry. It is filed as tissue-based. The gist of the method:
as §2
For orientation: In a radioligand displacement assay an active substance lowers the binding of a labelled ligand.

In experiment [6] the target is Synaptic vesicular amine transporter (Homo sapiens, UniProt Q05940). Nature of the experiment: Binding affinity to VMAT2 receptor.
Sequence of Synaptic vesicular amine transporter (Homo sapiens, UniProt Q05940) (Q05940 whole entry): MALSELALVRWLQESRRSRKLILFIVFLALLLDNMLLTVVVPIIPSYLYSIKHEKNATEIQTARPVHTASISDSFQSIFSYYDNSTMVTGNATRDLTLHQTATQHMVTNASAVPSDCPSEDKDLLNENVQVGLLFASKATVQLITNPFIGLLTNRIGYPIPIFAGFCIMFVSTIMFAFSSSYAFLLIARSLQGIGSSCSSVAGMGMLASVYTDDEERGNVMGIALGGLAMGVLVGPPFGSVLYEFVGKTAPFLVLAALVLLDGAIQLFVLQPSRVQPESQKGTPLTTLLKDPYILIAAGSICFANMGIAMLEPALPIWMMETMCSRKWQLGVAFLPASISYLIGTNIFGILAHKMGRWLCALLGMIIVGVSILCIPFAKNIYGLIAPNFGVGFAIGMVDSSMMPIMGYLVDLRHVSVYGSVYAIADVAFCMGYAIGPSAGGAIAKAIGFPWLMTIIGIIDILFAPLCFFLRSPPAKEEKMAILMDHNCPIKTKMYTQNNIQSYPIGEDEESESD
The target of experiment [7] is T1, Synaptic vesicular amine transporter. The experiment is described as follows: Displacement of [3H]MTBZ from VMAT2 in rat whole brain vesicles by liquid scintillation spectrophotometry. The procedure, abridged: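 Vesicles came from rat whole brain minus cerebellum, by hypotonic lysis and 100,000g pelleting, in HEPES/potassium-tartrate/MgSO4 buffer at pH 7.5, 15 μg protein per 100 μl. Final radioligand was 3 nM [3H]MTBZ or [3H]DTBZ, run in duplicate. Samples were filtered on PEI-soaked GF/B. Ki values come from at least four independent experiments.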

Experiment [8] deals with T2, Neuronal acetylcholine receptor; alpha4/beta2. The experiment is described as follows: Antagonist activity at alpha4beta2 nAChR in rat brain synaptosomes assessed as inhibition of nicotine-induced 86Rb+ efflux by liquid scintillation spectrophotometry. Format: functional, subcellular.

Where only a bound is given, the exact number is not on record here.

T1 sequence (Q01827 whole entry): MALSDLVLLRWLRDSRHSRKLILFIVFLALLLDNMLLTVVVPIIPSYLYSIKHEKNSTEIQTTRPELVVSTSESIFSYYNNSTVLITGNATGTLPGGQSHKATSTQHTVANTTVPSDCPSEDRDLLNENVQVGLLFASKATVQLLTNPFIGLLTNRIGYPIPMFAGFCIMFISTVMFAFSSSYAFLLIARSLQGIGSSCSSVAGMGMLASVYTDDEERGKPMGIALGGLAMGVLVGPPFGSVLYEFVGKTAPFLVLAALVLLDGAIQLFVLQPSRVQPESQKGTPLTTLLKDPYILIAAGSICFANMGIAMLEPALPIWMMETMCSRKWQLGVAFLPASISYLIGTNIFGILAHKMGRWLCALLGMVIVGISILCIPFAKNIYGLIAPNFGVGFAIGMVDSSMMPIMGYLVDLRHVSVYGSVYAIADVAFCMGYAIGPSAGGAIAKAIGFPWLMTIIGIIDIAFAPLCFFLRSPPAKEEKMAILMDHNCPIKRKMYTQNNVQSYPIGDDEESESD
T2 sequence (P09483 whole entry): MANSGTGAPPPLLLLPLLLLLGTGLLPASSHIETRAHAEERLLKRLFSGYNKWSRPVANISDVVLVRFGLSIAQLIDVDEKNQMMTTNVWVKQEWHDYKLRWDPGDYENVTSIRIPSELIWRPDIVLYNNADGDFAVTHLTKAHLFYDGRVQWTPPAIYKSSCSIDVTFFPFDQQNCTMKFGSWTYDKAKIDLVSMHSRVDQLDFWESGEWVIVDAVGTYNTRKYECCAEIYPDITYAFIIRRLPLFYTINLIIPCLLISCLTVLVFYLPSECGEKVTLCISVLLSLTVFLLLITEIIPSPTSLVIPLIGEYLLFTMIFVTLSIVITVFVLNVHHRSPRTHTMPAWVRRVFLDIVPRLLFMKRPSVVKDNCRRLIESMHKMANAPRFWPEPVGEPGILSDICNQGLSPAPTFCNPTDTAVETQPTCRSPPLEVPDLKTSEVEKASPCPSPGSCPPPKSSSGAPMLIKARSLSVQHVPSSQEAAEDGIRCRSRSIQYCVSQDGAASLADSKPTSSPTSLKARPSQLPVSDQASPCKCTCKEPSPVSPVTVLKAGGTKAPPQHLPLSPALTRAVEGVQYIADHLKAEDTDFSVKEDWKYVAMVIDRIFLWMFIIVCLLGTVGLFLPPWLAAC
T2 sequence (P12390 whole entry): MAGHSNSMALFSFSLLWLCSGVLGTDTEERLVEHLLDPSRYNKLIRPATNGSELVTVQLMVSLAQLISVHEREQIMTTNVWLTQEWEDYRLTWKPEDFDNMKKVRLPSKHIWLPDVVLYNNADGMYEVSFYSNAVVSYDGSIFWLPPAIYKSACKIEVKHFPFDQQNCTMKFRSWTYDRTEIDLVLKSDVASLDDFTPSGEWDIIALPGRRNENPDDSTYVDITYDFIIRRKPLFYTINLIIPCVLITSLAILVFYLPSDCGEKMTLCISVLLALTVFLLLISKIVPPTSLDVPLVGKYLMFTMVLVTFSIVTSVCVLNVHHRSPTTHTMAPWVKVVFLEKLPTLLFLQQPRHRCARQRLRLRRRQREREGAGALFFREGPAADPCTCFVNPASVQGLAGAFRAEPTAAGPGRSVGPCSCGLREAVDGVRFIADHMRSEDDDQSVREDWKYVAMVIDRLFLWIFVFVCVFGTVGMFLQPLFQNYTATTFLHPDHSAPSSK

The term Ki denotes a measure of affinity in units of concentration, obtained from inhibition or displacement. As for `CCCCS(=O)(=O)OC(C[C@@H]1CCCC(CC(=O)c2ccccc2)N1C)c1ccccc1` (single isomer, unassigned), the Ki in experiment [1] is 11.8 µM; in experiment [2], 1.98 µM; in experiment [3], 41 µM; in experiment [4], 5.16 µM; in experiment [5] it was 0.011 µM.
On to `CN1[C@@H](CCc2cccc3ccccc23)CCC[C@H]1CCc1cccc2ccccc12`, for which the Ki in experiment [6] is 0.63 µM.
For the compound `CC(C)C(=O)OC(C[C@@H]1CCCC(CC(=O)c2ccccc2)N1C)c1ccccc1` (single isomer, unassigned), the Ki in experiment [1] is 2.38 µM; in experiment [7], 2.61 µM; in experiment [3], above 100 µM; in experiment [4], 1.06 µM; in experiment [5] it was 0.06 µM.
Consider `CN1C(CC(=O)c2ccccc2)CCC[C@H]1CC(OS(=O)(=O)c1ccc(Cl)cc1)c1ccccc1` (single isomer, unassigned), for which the Ki in experiment [1] is 10.8 µM; in experiment [2] it was 3.24 µM; in experiment [3] it was above 100 µM; in experiment [4] it was 4.38 µM; in experiment [5], 0.016 µM.
As to `CN1[C@@H](CC(=O)c2ccccc2)CCC[C@H]1C[C@H](OC(=O)c1cccs1)c1ccccc1`, the Ki came out at 3.02 µM in experiment [1]; 6.37 µM in experiment [7]; 36.2 µM in experiment [3]; 9.7 µM in experiment [4]; 0.86 µM in experiment [5].
As to `CN1C(CC(=O)c2ccccc2)CCC[C@H]1CC(OS(=O)(=O)c1ccc([N+](=O)[O-])cc1)c1ccccc1` (single isomer, unassigned), the Ki in experiment [1] was found to be 19.9 µM; in experiment [2], 4.23 µM; in experiment [3], 53.8 µM; in experiment [4], 18.1 µM; in experiment [5], 0.013 µM.
For `CN1[C@@H](CC(=O)c2ccccc2)CCC[C@H]1C[C@H](OS(=O)(=O)c1cccs1)c1ccccc1`, in that order: 19.9 µM, 4.23 µM, 53.8 µM, 18.1 µM and 0.013 µM.
Consider `Cc1ccc(C(=O)O[C@@H](C[C@@H]2CCC[C@H](CC(=O)c3ccccc3)N2C)c2ccccc2)cc1`, for which the Ki is 2.06 µM in experiment [1]; 1.76 µM in experiment [7]; above 100 µM in experiment [3]; 1.51 µM in experiment [4]; 1.62 µM in experiment [5].
In the case of `CC(=O)OC(C[C@@H]1CCCC(CC(=O)c2ccccc2)N1C)c1ccccc1` (single isomer, unassigned), the Ki in experiment [1] was 4.64 µM; in experiment [7], 8.05 µM; in experiment [3], above 100 µM; in experiment [4], 31.4 µM; in experiment [5] it was 0.07 µM.
For orientation: IC50 means the concentration at which inhibition is half-maximal. For the compound `Cc1ccc(S(=O)(=O)OC(C[C@@H]2CCCC(CC(=O)c3ccccc3)N2C)c2ccccc2)cc1` (single isomer, unassigned), the inhibition constant (Ki) amounted to 29.1 µM in experiment [1]; 10.8 µM in experiment [2]; 18 µM in experiment [3]; 16.2 µM in experiment [4]; 0.005 µM in experiment [5]. The IC50 in experiment [8] is 0.002 µM.
As to `CN1C(CC(=O)c2ccccc2)CCC[C@H]1CC(OS(=O)(=O)Cc1ccccc1)c1ccccc1` (single isomer, unassigned), the Ki in experiment [1] was found to be 14.7 µM; in experiment [2] it was 3.98 µM; in experiment [3] it was 46.6 µM; in experiment [4], 4.52 µM; in experiment [5], 0.013 µM.
For `CN1C(CC(=O)c2ccccc2)CCC[C@H]1CC(OS(=O)(=O)c1ccc(F)cc1)c1ccccc1` (single isomer, unassigned) the same measures were 17.9 µM, 3 µM, 24.2 µM, 4.68 µM and 0.012 µM.
For the compound `CN1C(CC(=O)c2ccccc2)CCC[C@H]1CC(OC(=O)c1ccccc1)c1ccccc1` (single isomer, unassigned), the Ki was 2.31 µM in experiment [1]; 1.53 µM in experiment [7]; above 100 µM in experiment [3]; 2.07 µM in experiment [4]; 2.87 µM in experiment [5]. In addition, in experiment [8], the IC50 turned out to be 0.85 µM.
Regarding `CC(C)S(=O)(=O)OC(C[C@@H]1CCCC(CC(=O)c2ccccc2)N1C)c1ccccc1` (single isomer, unassigned), the Ki came to 4.6 µM in experiment [1]; 2.09 µM in experiment [2]; 47.7 µM in experiment [3]; 16.1 µM in experiment [4]; 0.015 µM in experiment [5].
Turning to `COc1ccc(C(=O)O[C@@H](C[C@@H]2CCC[C@H](CC(=O)c3ccccc3)N2C)c2ccccc2)cc1`, the Ki came out at 3.8 µM in experiment [1]; 2.98 µM in experiment [7]; 18.4 µM in experiment [3]; 2.04 µM in experiment [4]; 19.3 µM in experiment [5].
For `CCC(=O)OC(C[C@@H]1CCCC(CC(=O)c2ccccc2)N1C)c1ccccc1` (single isomer, unassigned), in that order: 6.88 µM, 4.75 µM, 8.86 µM, 4.87 µM and 0.15 µM.
Regarding `CN1[C@@H](CC(=O)c2ccccc2)CCC[C@H]1C[C@H](OS(=O)(=O)c1ccc2ccccc2c1)c1ccccc1`, the Ki in experiment [1] turned out to be 13.4 µM; in experiment [2], 2.48 µM; in experiment [3], 18.5 µM; in experiment [4] it was 5.06 µM; in experiment [5] it was 0.01 µM.
For `CCCC(=O)OC(C[C@@H]1CCCC(CC(=O)c2ccccc2)N1C)c1ccccc1` (single isomer, unassigned), the Ki in experiment [1] was 4.82 µM; in experiment [7], 3.38 µM; in experiment [3], above 100 µM; in experiment [4], 12.2 µM; in experiment [5], 0.5 µM.
Turning to `CN1C(CC(=O)c2ccccc2)CCC[C@H]1CC(OS(=O)(=O)c1ccccc1)c1ccccc1` (single isomer, unassigned), the Ki was 10.7 µM in experiment [1]; 3.5 µM in experiment [2]; 34.8 µM in experiment [3]; 37.3 µM in experiment [4]; 0.008 µM in experiment [5]. In addition, the IC50 in experiment [8] came to 1.6 µM.
For the compound `CN1[C@@H](CC(=O)c2ccccc2)CCC[C@H]1C[C@H](OS(=O)(=O)c1cccc2ccccc12)c1ccccc1`, the Ki was 4.14 µM in experiment [1]; 4.12 µM in experiment [2]; above 100 µM in experiment [3]; 34.5 µM in experiment [4]; 0.017 µM in experiment [5].
